Data: ChEMBL document CHEMBL2057137, “Lead optimization studies on FimH antagonists: discovery of potent and orally bioavailable ortho-substituted biphenyl mannosides” (J Med Chem, 2012)

What was measured:
[1] = test system: Escherichia coli; test: Inhibition of Escherichia coli FimH-mediated hemagglutinination of human red blood cells assessed as drug level required for > 90% inhibition of hemagglutinination after 30 mins by hemagglutinination inhibition assay
[2] = test system: Escherichia coli; test: Binding affinity to […] Escherichia coli FimH-lectine domain assessed as melting temperature at 100 uM by differential scanning fluorometric assay
Summary of the method: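 Untagged FimH lectin domain (residues 1–158 of UPEC J96 FimH), 5 µg in a 50 µl reaction of HBS (20mM HEPES pH 7.5, 150mM NaCl). Compound at 100µM final, diluted from DMSO stocks, with SYPRO Orange at 5X final. Controls were FimH alone plus 0.2% DMSO. Melt curve ran from 20–90°C in 0.5 °C steps of 15 s each, with fluorescence read on the HEX channel.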

[3] = Binding affinity to biotinylated Escherichia coli FimH-lectin domain after 30 mins by biolayer interferometry method
Summary of the method: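 FimH lectin domain biotinylated 1:1, loaded at 50μg/ml in HBS (20mM HEPES pH 7.5, 150mM NaCl) onto streptavidin tips, biocytin-blocked. Compound applied as 7 twofold dilutions in HBS for 10 min association, then 30 min dissociation, 30°C with shaking. Referenced to biocytin-blocked pins for drift and nonspecific binding. Kd from global kinetic fitting.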

[4] = Effective permeability of the compound by PAMPA assay; format: ADME; set-up: unit not given here
[5] = test system: Escherichia coli; test: Antibacterial activity against Escherichia coli K-12 ATCC 25404 assessed as inhibition of biofilm formation after 2 hrs by confocal laser microscopic analysis; format: functional, organism-based; conditions: for IC50: Escherichia coli, K-12 ATCC 25404, 2 h
[6] = Plasma concentration in mouse at 50 mg/kg, po measured after 6 hrs; format: ADME, organism-based; set-up: dose 50 mg/kg, route oral
Summary of the method: (§1)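 Oral dosing in mice at 50 mg/kg. Plasma and urine sampled at 30 min and 1, 2, 3, 4, 6 h after dosing. Compound quantified by LC-MS/MS in selected reaction monitoring mode.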

[7] = Drug level in mouse urine at 50 mg/kg, po measured after 6 hrs; format: ADME, organism-based; set-up: dose 50 mg/kg, route oral; conditions: read-out: Drug uptake; summary of the method: as §1
[8] = test system: Mus musculus; test: Ratio of drug uptake in mouse urine to plasma at 50 mg/kg, po measured after 6 hrs; conditions: in vivo
[9] = Drug metabolism in mouse urine assessed as formation of phenolic biphenyl metabolite at 10 to 200 mg/kg, po; format: ADME, organism-based; set-up: dose 10-200 mg/kg, route oral; conditions: in vivo
Summary of the method: (§2)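 Oral dosing in mice. Urine and plasma compound levels quantified by LC-MS/MS in selected reaction monitoring mode. The phenolic biphenyl hydrolysis product (R group) in urine was monitored at transition 285/254.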

[10] = test system: Mus musculus; test: Stability in mouse urinary tract infection model assessed as hydrolysis of glycosidic bond at 10 to 200 mg/kg, po; format: ADME, organism-based, Urine; set-up: dose 10-200 mg/kg, route oral; conditions: in vivo; summary of the method: as §2
[11] = Drug level in mouse urine at 100 mg/kg, po measured after 6 hrs; format: ADME, organism-based; set-up: dose 100 mg/kg, route oral; conditions: read-out: Drug uptake; summary of the method: as §2
[12] = Plasma concentration in mouse at 100 mg/kg, po measured after 6 hrs; format: ADME, organism-based; set-up: dose 100 mg/kg, route oral; summary of the method: as §2

Row | Compound | EC>90 [1] | Tm [2] | Kd [3] | further results
1 | NCCNC(=O)c1cccc(-c2ccc(O[C@H]3O[C@H](CO)[C@@H](O)[C@H](O)[C@@H]3O)cc2)c1 | 3 µM | – | – | –
2 | CNS(=O)(=O)c1cccc(-c2ccc(O[C@H]3O[C@H](CO)[C@@H](O)[C@H](O)[C@@H]3O)cc2)c1 | – | 72 °C | 0.49 nM | –
3 | COC(=O)c1cccc(-c2ccc(O[C@H]3O[C@H](CO)[C@@H](O)[C@H](O)[C@@H]3O)cc2)c1 | – | 73.4 °C | 0.08 nM | log Pe [4]: -5.42; IC50 [5]: 940 nM
4 | NC(=O)c1cccc(-c2ccc(O[C@H]3O[C@H](CO)[C@@H](O)[C@H](O)[C@@H]3O)cc2)c1 | – | 71.7 °C | 1 nM | –
5 | COC(=O)c1cc(O[C@H]2O[C@H](CO)[C@@H](O)[C@H](O)[C@@H]2O)cc(C(=O)OC)c1 | – | 73.2 °C | 3.45 nM | –
6 | COC(=O)c1ccc(-c2ccc(O[C@H]3O[C@H](CO)[C@@H](O)[C@H](O)[C@@H]3O)cc2)cc1 | – | – | 3.99 nM | –
7 | O=c1[nH]ccc2ccc(-c3ccc(O[C@H]4O[C@H](CO)[C@@H](O)[C@H](O)[C@@H]4O)cc3)cc12 | 0.1 µM | – | – | –
8 | COC(=O)c1cccc(-c2ccc(O[C@H]3O[C@H](CO)[C@@H](O)[C@H](O)[C@@H]3O)c(C(F)(F)F)c2)c1 | 0.03 µM | – | – | log Pe [4]: -3.91; IC50 [5]: 170 nM
9 | O=C(NCCO)c1cccc(-c2ccc(O[C@H]3O[C@H](CO)[C@@H](O)[C@H](O)[C@@H]3O)cc2)c1 | 0.5 µM | – | – | –
10 | COC(=O)c1cccc(-c2ccc(O[C@H]3O[C@H](CO)[C@@H](O)[C@H](O)[C@@H]3O)cc2C(=O)OC)c1 | 1 µM | – | – | log Pe [4]: -4.08
11 | O=C(O)c1cc(C(=O)O)cc(-c2ccc(O[C@H]3O[C@H](CO)[C@@H](O)[C@H](O)[C@@H]3O)cc2)c1 | – | 72.4 °C | 14.5 nM | –
12 | COC(=O)c1cccc(O[C@H]2O[C@H](CO)[C@@H](O)[C@H](O)[C@@H]2O)c1 | – | 70.8 °C | – | –
13 | OC[C@H]1O[C@H](Oc2ccc(-c3cccc(C(F)(F)F)c3)cc2)[C@@H](O)[C@@H](O)[C@@H]1O | – | 68.3 °C | 1.56 nM | –
14 | COC(=O)c1cccc(-c2ccc(O[C@H]3O[C@H](CO)[C@@H](O)[C@H](O)[C@@H]3O)c(Cl)c2)c1 | 0.03 µM | – | – | log Pe [4]: -4.29; IC50 [5]: 260 nM
15 | COc1ccccc1-c1ccc(O[C@H]2O[C@H](CO)[C@@H](O)[C@H](O)[C@@H]2O)cc1 | – | 70.7 °C | – | –
16 | CNC(=O)c1cc(C(=O)NC)cc(-c2ccc(O[C@H]3O[C@H](CO)[C@@H](O)[C@H](O)[C@@H]3O)c(C(F)(F)F)c2)c1 | 0.008 µM | 76.2 °C | – | log Pe [4]: -6.27; IC50 [5]: 43 nM; concentration at 6 h [6]: 40 nM; concentration at 6 h [7]: 890 nM; Ratio [8]: 10
17 | COC(=O)c1ccc(-c2ccc(O[C@H]3O[C@H](CO)[C@@H](O)[C@H](O)[C@@H]3O)cc2)s1 | 1 µM | – | – | –
18 | O=C(Nc1ccncc1)c1cccc(-c2ccc(O[C@H]3O[C@H](CO)[C@@H](O)[C@H](O)[C@@H]3O)cc2)c1 | 0.25 µM | – | – | –
19 | CNC(=O)c1cccc(-c2ccc(O[C@H]3O[C@H](CO)[C@@H](O)[C@H](O)[C@@H]3O)c(C(F)(F)F)c2)c1 | 0.03 µM | 72.3 °C | – | IC50 [5]: 130 nM; Ratio [8]: 10
20 | COC(=O)c1sc(-c2ccc(O[C@H]3O[C@H](CO)[C@@H](O)[C@H](O)[C@@H]3O)cc2)cc1NC(N)=O | 0.02 µM | – | – | –
21 | OC[C@H]1O[C@H](OCc2ccccc2)[C@@H](O)[C@@H](O)[C@@H]1O | – | – | 43.7 nM | –
22 | OC[C@H]1O[C@H](Oc2ccc(-c3cccc4cnccc34)cc2)[C@@H](O)[C@@H](O)[C@@H]1O | 0.25 µM | – | – | –
23 | OC[C@H]1O[C@H](Oc2ccc3ccccc3c2)[C@@H](O)[C@@H](O)[C@@H]1O | – | 70.8 °C | 2.72 nM | –
24 | COC(=O)c1cncc(-c2ccc(O[C@H]3O[C@H](CO)[C@@H](O)[C@H](O)[C@@H]3O)cc2)c1 | 0.19 µM | – | – | –

Row | Compound | EC>90 [1] | Tm [2] | Kd [3] | further results
25 | CNC(=O)c1cccc(-c2ccc(O[C@H]3O[C@H](CO)[C@@H](O)[C@H](O)[C@@H]3O)c(Cl)c2)c1 | 0.12 µM | – | – | IC50 [5]: 520 nM; Ratio [8]: 10
26 | COC(=O)c1cc(C(=O)OC)cc(-c2ccc(O[C@H]3O[C@H](CO)[C@@H](O)[C@H](O)[C@@H]3O)cc2)c1 | – | 72.5 °C | – | –
27 | CS(=O)(=O)Nc1cccc(-c2ccc(O[C@H]3O[C@H](CO)[C@@H](O)[C@H](O)[C@@H]3O)cc2)c1 | – | 70.9 °C | 2 nM | –
28 | OC[C@H]1O[C@H](Oc2ccccc2)[C@@H](O)[C@@H](O)[C@@H]1O | 30 µM | 68.9 °C | – | –
29 | O=C(Nc1cccnc1)c1cccc(-c2ccc(O[C@H]3O[C@H](CO)[C@@H](O)[C@H](O)[C@@H]3O)cc2)c1 | 0.37 µM | 72.5 °C | – | –
30 | COC(=O)c1cccc(-c2ccc(O[C@H]3O[C@H](CO)[C@@H](O)[C@H](O)[C@@H]3O)c(C)c2)c1 | 0.12 µM | – | – | IC50 [5]: 330 nM
31 | CNC(=O)c1cc(C(=O)NC)cc(-c2ccc(O[C@H]3O[C@H](CO)[C@@H](O)[C@H](O)[C@@H]3O)cc2)c1 | – | 74.4 °C | 0.14 nM | Drug metabolism [9]: Active; log Pe [4]: -4.51; MED [5]: 0.74 µM; IC50 [5]: 740 nM; Stability [10]: Unstable; concentration at 6 h [11]: 4850 nM; Ratio [8]: 10; concentration at 6 h [12]: 10 nM
32 | COC(=O)c1csc(-c2ccc(O[C@H]3O[C@H](CO)[C@@H](O)[C@H](O)[C@@H]3O)cc2)c1 | 2 µM | – | – | –
33 | COC(=O)c1cc(-c2ccc(O[C@H]3O[C@H](CO)[C@@H](O)[C@H](O)[C@@H]3O)cc2)ccn1 | 0.5 µM | 73.7 °C | – | –
34 | CN1CCN(C(=O)c2cccc(-c3ccc(O[C@H]4O[C@H](CO)[C@@H](O)[C@H](O)[C@@H]4O)cc3)c2)CC1 | 4 µM | – | – | –
35 | NC(=O)Nc1csc(-c2ccc(O[C@H]3O[C@H](CO)[C@@H](O)[C@H](O)[C@@H]3O)cc2)c1 | 1 µM | – | – | –
36 | OC[C@H]1O[C@H](Oc2ccc(-c3ccc4ccncc4c3)cc2)[C@@H](O)[C@@H](O)[C@@H]1O | 0.75 µM | – | – | –
37 | OC[C@H]1O[C@H](Oc2ccc(-c3ccc4ncncc4c3)cc2)[C@@H](O)[C@@H](O)[C@@H]1O | 0.38 µM | – | – | –
38 | O=C(c1cccc(-c2ccc(O[C@H]3O[C@H](CO)[C@@H](O)[C@H](O)[C@@H]3O)cc2)c1)N1CCNCC1 | 4 µM | – | – | –
39 | CC(=O)Nc1cccc(-c2ccc(O[C@H]3O[C@H](CO)[C@@H](O)[C@H](O)[C@@H]3O)cc2)c1 | – | 72.3 °C | 1.14 nM | –
40 | O=C(O)c1cccc(-c2ccc(O[C@H]3O[C@H](CO)[C@@H](O)[C@H](O)[C@@H]3O)cc2)c1 | – | 70.9 °C | 2.21 nM | –
41 | CNC(=O)c1cccc(-c2ccc(O[C@H]3O[C@H](CO)[C@@H](O)[C@H](O)[C@@H]3O)cc2)c1 | 0.5 µM | 73.4 °C | – | IC50 [5]: 1350 nM
42 | COC(=O)c1cccc(-c2ccc(O[C@H]3O[C@H](CO)[C@@H](O)[C@H](O)[C@@H]3O)c(OC)c2)c1 | 0.19 µM | – | – | IC50 [5]: 890 nM
43 | COc1cccc(-c2ccc(O[C@H]3O[C@H](CO)[C@@H](O)[C@H](O)[C@@H]3O)cc2)c1 | – | 71.8 °C | 1.25 nM | –
44 | CNC(=O)c1cccc(-c2ccc(O[C@H]3O[C@H](CO)[C@@H](O)[C@H](O)[C@@H]3O)c(C)c2)c1 | 0.06 µM | 74.5 °C | – | log Pe [4]: -3.89; IC50 [5]: 160 nM; concentration at 6 h [6]: 100 nM; concentration at 6 h [7]: 4370 nM; Ratio [8]: 10
45 | CNC(=O)c1cc(C(=O)NC)cc(-c2ccc(O[C@H]3O[C@H](CO)[C@@H](O)[C@H](O)[C@@H]3O)c(C)c2)c1 | 0.016 µM | 75.8 °C | – | log Pe [4]: -8.46; IC50 [5]: 73 nM; Ratio [8]: 10
46 | COC(=O)c1cccc(-c2ccc(O[C@H]3O[C@H](CO)[C@@H](O)[C@H](O)[C@@H]3O)c(F)c2)c1 | 0.75 µM | – | – | –
47 | OCc1cccc(-c2ccc(O[C@H]3O[C@H](CO)[C@@H](O)[C@H](O)[C@@H]3O)cc2)c1 | – | 71.2 °C | 2.61 nM | –
48 | OC[C@H]1O[C@H](Oc2ccc(-c3ccccc3)cc2)[C@@H](O)[C@@H](O)[C@@H]1O | – | 71.2 °C | 3 nM | –
